From PubChem
Rows were chosen to be rich in hits. Some 3.5% of all compounds tested hit in one or more screens of this group.
MrgX1 agonist = human MrgX1 receptor agonism, primary screen. Q96LB2. MrgX1-HEK293 cells, Fluo-4 calcium fluorescence, agonist mode; active compounds read high. B-score at 10 µM. actives 0.44% (n = 310,000). AID 588627;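 active = calcium response B-score plate-corrected fluorescence ratio at least 3 library SD, with starting fluorescence B-score inside 5 SD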
Target sequence (Q96LB2 whole entry, looked up): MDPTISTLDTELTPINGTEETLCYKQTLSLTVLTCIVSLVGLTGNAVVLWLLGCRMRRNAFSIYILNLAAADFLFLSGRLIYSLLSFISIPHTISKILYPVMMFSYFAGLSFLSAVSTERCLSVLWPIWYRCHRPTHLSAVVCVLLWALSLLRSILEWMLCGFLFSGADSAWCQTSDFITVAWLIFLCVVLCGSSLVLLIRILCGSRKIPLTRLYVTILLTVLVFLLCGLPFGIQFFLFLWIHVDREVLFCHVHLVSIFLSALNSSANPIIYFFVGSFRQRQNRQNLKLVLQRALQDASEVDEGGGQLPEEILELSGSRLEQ
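Material: HEK293 cells stably expressing human MrgX1 receptor | Quantity: 15,000 cells per well | Times: Cells plated overnight, dye loaded 0.5 h 37 °C, 0.5 h room temperature | Measured by: Kinetic Fluo-4 NW fluorescence of intracellular calcium | Control set: Positive and negative controls per plate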
RGS4 inh = human RGS4 inhibition; HEK293 M3R/RGS4 inducible, Fluo-4 calcium flux; active compounds read high; triggered by carbachol at its EC20; actives 0.45% (n = 310,000); AID 463165; B-score at 10 µM;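 active = B-score, a plate-corrected calcium signal, over three deviations above library mean, with baseline fluorescence within five deviations of library mean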;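 note: RGS4 expression induced by doxycycline in cells with stable M3 receptor; B-score is computed from the integrated fluorescence ratio over baseline after carbachol; higher B-score means a larger calcium signal and so more RGS4 inhibition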
Target sequence (P49798 whole entry, looked up): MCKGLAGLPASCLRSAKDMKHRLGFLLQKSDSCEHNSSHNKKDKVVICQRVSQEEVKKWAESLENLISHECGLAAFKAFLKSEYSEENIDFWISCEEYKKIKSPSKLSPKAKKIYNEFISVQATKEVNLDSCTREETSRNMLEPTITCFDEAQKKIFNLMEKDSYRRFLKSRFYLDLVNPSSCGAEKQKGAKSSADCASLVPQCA
MrgX1 antag = human MrgX1 receptor antagonism, primary screen | Q96LB2 | MRGX1-HEK293 calcium flux, Fluo-4, BAM8-22 antagonism; active compounds read low | B-score at 10 µM | actives 1.3% (n = 310,000);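 active = calcium-response B-score plate-corrected more than 3 library SD below zero, starting fluorescence within 5 deviations, no agonist response on first addition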;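 note: peak minus trough fluorescence over baseline after final BAM8-22 challenge near maximal dose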
RGS4 act = potentiators or activators of RGS4 | HEK293 M3R/inducible RGS4, carbachol calcium flux Fluo4; active compounds read low | B-score at 10 µM | actives 0.92% (n = 310,000) | AID 463111;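 active = B-score of the integrated calcium signal more than 4 SD below the library mean, with starting fluorescence not abnormally high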;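 note: negative B-score means reduced calcium response which marks RGS4 activation or potentiation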
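test system = HEK293 cells with stable M3R and inducible RGS4 | schedule = recording 10 s baseline at 1 Hz, 100 s post-agonist | technique = Fluo4-AM (2 µM) calcium-flux fluorescence, kinetic read | measure = Agonist-evoked peak-minus-minimum fluorescence over baseline, integrated ratio, B score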
MrgX1 allo act = allosterically activates human MrgX1 receptor signaling. MrgX1-HEK293, Fluo-4 calcium flux, FDSS; active compounds read high. B-score at 10 µM. actives 0.63% (n = 310,000). AID 588675;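 active = plate-corrected calcium response at least 3 library SD above typical, normal starting fluorescence, not activating the receptor alone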;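 note: compound read alongside a low EC10 to EC30 dose of BAM8-22 agonist; peak minus trough fluorescence over baseline measured at the second addition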
MrgX1 antag conf = confirmation of human MrgX1 receptor antagonists; shares compounds with MrgX1 antag; remaining BAM8-22 calcium response % of control (active compounds read low), % at 10 µM; AID 602420; MrgX1-HEK293, BAM8-22 calcium flux, Fluo-4; active compounds read low; actives 19% (n = 2,300);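 active = remaining agonist calcium response no higher than 100% minus 3 SD of agonist-only control wells, with starting fluorescence near control levels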;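 note: agonist BAM8-22 given at a near maximal EC90 to ECmax level; peak minus minimum fluorescence divided by baseline after agonist addition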
HEK293 Ca flux = MrgX1 antagonist counter-screen hit in parental HEK293 cells; shares compounds with MrgX1 antag; Fluo-4 calcium fluorescence, FDSS; fluorescence ratio F(max-min)/F0 at 10 µM; actives 2% (n = 4,000); AID 624111;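 active = duplicate-averaged calcium fluorescence ratio at least three times the standard deviation of buffer wells, a nonspecific response in parental cells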
HEK293 Ca counter = MrgX1 allosteric activator counter-screen hit in parental HEK293 cells. shares compounds with MrgX1 antag. parental HEK293 calcium flux, Fluo-4 fluorescence ratio; active compounds read high. fluorescence ratio F(max-min)/F0 at 10 µM. actives 0.4% (n = 4,000);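 active = calcium fluorescence ratio, averaged over duplicates, at least 3 SD of the buffer-well ratio, meaning a nonspecific response in receptor-free cells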;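 note: untransfected parental HEK293 lacking MrgX1 used as counterscreen for MrgX1 allosteric activators; fluorescence change taken during the second addition on a kinetic imager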
HEK293 Ca cntr2 = counter-screen for MrgX1 activators: effect in parental HEK293 cells; shares compounds with MrgX1 antag; Fluo-4 calcium fluorescence (FDSS); active compounds read high; fluorescence ratio F(max-min)/F0 at 10 µM; actives 8.7% (n = 4,000);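 active = calcium fluorescence ratio at least three times the spread of buffer wells, meaning a non-specific response in parental cells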
Active calls of the source: *; i = inactive; / = not tested or not shown.

SMILES | MrgX1 agonist | RGS4 inh | MrgX1 antag | RGS4 act | MrgX1 allo act | MrgX1 antag conf | HEK293 Ca flux | HEK293 Ca counter | HEK293 Ca cntr2
COc1ccccc1NC(=O)COc1cc(C)nc(C(C)C)n1 | i | i | -5.42* | i | i | i | i | i | i
COC(=O)c1sc(NC(=O)c2ccc(Cn3cc(Cl)cn3)o2)c(C#N)c1C | i | i | -4.57* | i | i | i | i | i | i
CC1(C)CC(=O)c2c(-c3cccs3)n[nH]c2C1 | i | i | -5.43* | i | i | i | i | i | i
CNC(=O)c1ccccc1-c1ccccc1 | i | i | -5.33* | i | i | i | i | i | i
CN1CCN(C(=S)Nc2cccc(Cl)c2)CC1 | i | i | -4.91* | i | i | i | i | i | i
Cc1cc(C)c(NC(=O)Cn2nnc(C(=O)NCc3ccc4c(c3)OCO4)c2N)c(C)c1 | i | i | i | i | i | / | / | / | /
COc1ccccc1OCC(=O)Nc1ccc(S(=O)(=O)NC(C)=O)cc1 | i | i | -6.7* | i | i | i | i | i | i
COc1ccccc1C(=O)NCCC(=O)N1CCN(C(C)=O)CC1 | i | i | i | i | i | / | / | / | /
CCN(CC)S(=O)(=O)c1cccc(NC(=O)Nc2cccc(C(F)(F)F)c2)c1 | i | i | -5.17* | i | i | 53.4%* | i | i | i
O=C(Nc1ccccc1)Nc1cccc(C(F)(F)F)c1 | i | i | -5.24* | i | i | 84.2%* | i | i | i
COc1cc(/C=C(\C#N)C(=O)NC2CCCCC2C)ccc1OS(=O)(=O)c1ccc(C)cc1 (stereo unspecified) | i | i | i | i | i | / | / | / | /
Cc1cc2nc3n(c2cc1C)CC1CC(C(=O)NCc2cccc(C(F)(F)F)c2)N(C)C31 (stereo unspecified) | i | i | -5.49* | i | i | i | i | i | i
Cn1cc(CC(=O)Nc2cccc(C#N)c2)c2ccccc21 | i | i | -4.6* | i | i | i | i | i | i
O=C(COc1coc(CN2CCc3ccccc32)cc1=O)Nc1cccc(F)c1 | i | i | i | i | i | / | / | / | /
CC(NC(=O)CNC(=O)c1sc2ccccc2c1Cl)c1ccc(S(N)(=O)=O)cc1 (stereo unspecified) | i | i | i | i | i | / | / | / | /
O=C(CSCC(=O)N1CCCCC1)Nc1nc(-c2cccs2)cs1 | i | i | i | i | i | / | / | / | /
Cc1cc(S(=O)(=O)Nc2ccc(C(=O)N3CCN(c4ccccc4O)CC3)cc2)ccc1F | i | i | -4.74* | i | i | 82.1%* | i | i | i
Cc1ccccc1N(C(=O)Cc1c[nH]c2ccccc12)C(C(=O)NC1CCCCC1)c1ccco1 (stereo unspecified) | i | i | -15.9* | i | i | i | i | i | i
CCOC(=O)CCC(=O)O[C@H]1[C@H](O[C@@H]2[C@@H](C)[C@H](O[C@H]3C[C@@](C)(OC)[C@@H](O)[C@H](C)O3)[C@@H](C)C(=O)O[C@H](CC)[C@@](C)(O)[C@H](O)[C@@H](C)C(=O)[C@H](C)C[C@@]2(C)O)O[C@H](C)C[C@@H]1N(C)C | i | i | -10.6* | i | i | i | i | i | i
NNc1ncnc2c1cnn2-c1ccccc1 | i | i | i | i | i | / | / | / | /
O=c1oc2c3c4c(cc2s1)CCCN4CCC3 | i | i | i | i | i | / | / | / | /
O=c1ccc(Oc2nc(N3CCCCC3)nc(N3CCCCC3)n2)n[nH]1 | i | i | -5.47* | i | i | i | i | i | i
FC(F)(F)c1ccccc1NC(=S)N1CCN(Cc2ccc3c(c2)OCO3)CC1 | i | i | -7.43* | i | i | i | i | i | i
Fc1cc(F)cc(NC(=S)Nc2ccccc2N2CCOCC2)c1 | i | i | i | i | i | / | / | / | /
O=S(=O)(CCSc1nc2ccccc2o1)c1nc2ccccc2s1 | i | i | i | i | i | / | / | / | /
SMILES | MrgX1 agonist | RGS4 inh | MrgX1 antag | RGS4 act | MrgX1 allo act | MrgX1 antag conf | HEK293 Ca flux | HEK293 Ca counter | HEK293 Ca cntr2
FC(F)(F)c1cccc(CNC(=S)Nc2ccccc2)c1 | i | i | i | i | i | / | / | / | /
Cc1ccc(O)c(NC(=O)C2CC(c3cccc(Br)c3)=NO2)c1 (stereo unspecified) | i | i | i | i | i | / | / | / | /
O=C(CCl)Nc1ccccc1C(=O)Nc1ccc2c(c1)OCO2 | i | i | i | i | i | / | / | / | /
CCC(Sc1nc2cc(OC)c(OC)cc2c(=O)n1CCc1ccc(S(N)(=O)=O)cc1)C(=O)NCCOC (stereo unspecified) | i | i | i | i | i | / | / | / | /
CCCn1c(C(C)Nc2nc(-c3ccc(C)cc3)cs2)nc2ccccc21 (stereo unspecified) | i | i | i | i | i | / | / | / | /
COc1ccc(CCC(=O)Nc2ccc3c(c2)OCO3)cc1 | i | i | i | i | i | / | / | / | /
Cc1cccc2cc3c(N)c(C(=O)N4CCOCC4)sc3nc12 | i | i | -5.14* | i | i | i | i | i | 48.3*
O=C(COc1cccc2ccccc12)Nc1ccc(Cl)cc1C(=O)O | i | i | -7.46* | i | i | 74.4%* | i | i | i
Cc1ccccc1CC1(CO)CCCN(C(=O)c2ccccc2N(C)C)C1 (stereo unspecified) | i | i | i | i | i | / | / | / | /
Cc1ccnc(NS(=O)(=O)c2ccc3ccccc3c2)n1 | i | i | i | i | i | / | / | / | /
Cc1ccc(NC(=S)NCCc2ccc(F)cc2)c(C)c1 | i | i | -6.15* | i | i | i | i | i | i
O=C(NNC(=O)c1cc2cc(OC(F)(F)F)ccc2[nH]1)c1ccc(Cl)cc1 | i | i | i | i | i | / | / | / | /
COc1cccc(N/C=C/C(=O)c2ccc(OC)c(OC)c2)c1 | i | i | i | i | i | / | / | / | /
